Laboratory results from ChEMBL document CHEMBL1124029, “Novel DNA groove binding alkylators: design, synthesis, and biological evaluation” (1988).

Assays:
[1] = Minimum inhibitory concentration required to reduce virus induced cytopathogenicity by 50% against para influenza virus in WI-38 cell cultures; type: functional
Human rhinovirus 1A = test: Minimum inhibitory concentration required to reduce virus induced cytopathogenicity by 50% against rhino-1A virus in WI-38 cell cultures; type: functional
Human alphaherpesvirus 1 = test: Minimum inhibitory concentration required to reduce virus induced cytopathogenicity by 50% against herpes simplex-1 virus in rabbit primary kidney cell cultures; type: functional
P388 = test: Percent inhibition of proliferation of Murine Leukemia (P388) cells was measured; type: functional, Mus musculus; parameters: concentration or dose not given beside the values
Summary of the method: (§1)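 Mouse leukemia L1210 cells were grown in McCoy's 5A medium and P388D1 cells in Fischer's medium, each with 10% fetal calf serum. Compounds were dissolved in water, or sonicated and given as a suspension if poorly soluble. Cells were seeded at 1×10^5 per well and grown 72 h at 37 °C in 5% CO2. Viability was read by MTT formazan optical density at 570 nm (reference 630 nm).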

Coxsackievirus B4 [2] = test: Minimum inhibitory concentration required to reduce virus induced cytopathogenicity by 50% against Coxsackie type B4 virus in HeLa cell cultures; type: functional; settings: Enterovirus B
Semliki Forest virus = test: Minimum inhibitory concentration required to reduce virus induced forest virus in Vero B cell cultures; type: functional
Raji = test: Inhibition of proliferation of Human B Lymphoblast (Raji) cells was measured; type: functional; settings: read-out: ID50 (the source's name)
MOLT-4F = test: Inhibition of proliferation of Human T Lymphoblast (Molt/4F) cells was measured; type: functional; settings: read-out: ID50 (the source's name)
Sindbis virus = test: Minimum inhibitory concentration required to reduce virus induced cytopathogenicity by 50% against sindbis virus in Vero B cell cultures; type: functional
Coxsackievirus B4 [3] = test: Minimum inhibitory concentration required to reduce virus induced cytopathogenicity by 50% against Coxsackie type B4 virus in Vero B cell cultures; type: functional; settings: Enterovirus B
[4] = (§2) Minimum cytotoxic concentration required to cause a microscopically detectable alteration of normal cell morphology; type: functional
[5] = system: Mammalian orthoreovirus 1; test: Minimum inhibitory concentration required to reduce virus induced cytopathogenicity by 50% against Reo-1 virus in WI-38 cell cultures; type: functional
L1210 [6] = test: Inhibition of proliferation of Murine Leukemia (L1210) cells was measured; type: functional; settings: Mus musculus, read-out: ID50 (the source's name)
FM3A = test: Inhibition of proliferation of Murine mammary carcinoma (FM3A) cells was measured; type: functional; settings: Mus musculus, read-out: ID50 (the source's name)
L1210 [7] = test: Percent inhibition of proliferation of Murine Leukemia (L1210) cells was measured; type: functional, Mus musculus; parameters: concentration or dose not given beside the values; summary of the method: as §1
Human alphaherpesvirus 2 = test: Minimum inhibitory concentration required to reduce virus induced cytopathogenicity by 50% against herpes simplex-2 virus in rabbit primary kidney cell cultures; type: functional
[8] = as §2; type: functional; remark: listed apart in the source
[9] = system: Vesicular stomatitis virus; test: Minimum inhibitory concentration required to reduce virus induced cytopathogenicity by 50% against Vesicular stomatitis virus in HeLa cell cultures; type: functional
rhinovirus A9 = test: Minimum inhibitory concentration required to reduce virus induced cytopathogenicity by 50% against rhino-9 virus in WI-38 cell cultures; type: functional; settings: Rhinovirus A
Poliovirus 1 = test: Minimum inhibitory concentration required to reduce virus induced cytopathogenicity by 50% against polio type 1 virus in HeLa cell cultures; type: functional; settings: Enterovirus C
NAMALVA = test: Inhibition of proliferation of Human B Lymphoblast (Namalva) cells was measured; type: functional; settings: read-out: ID50 (the source's name)
Hepatoma cell line = test: Inhibition of proliferation of Human hepatoma cells was measured; type: functional; settings: read-out: ID50 (the source's name)

SMILES | MIC [1] | MIC (Human rhinovirus 1A) | MIC (Human alphaherpesvirus 1) | Inhibition (P388) | MIC (Coxsackievirus B4 [2]) | MIC (Semliki Forest virus) | IC50 (Raji) | IC50 (MOLT-4F) | MIC (Sindbis virus) | MIC (Coxsackievirus B4 [3]) | MCC [4] | MIC [5] | IC50 (L1210 [6]) | IC50 (FM3A) | Inhibition (L1210 [7]) | MIC (Human alphaherpesvirus 2) | MCC [8] | MIC [9] | MIC (rhinovirus A9) | MIC (Poliovirus 1) | further results
Cl.Cn1cc(NC(=O)c2cc(NC(=O)C(Cl)(Cl)Cl)cn2C)cc1C(=O)NCCC(=N)N | > 100 mg/L | > 40 mg/L | > 100 mg/L | 55% | > 40 mg/L | > 100 mg/L | 68.7 mg/L | 84.3 mg/L | > 100 mg/L | > 100 mg/L | > 200 µg/mL | > 40 mg/L | 30.5 mg/L | > 100 mg/L | 28% | > 100 mg/L | > 100 µg/mL | > 40 mg/L | > 40 mg/L | > 40 mg/L | –
Cl.Cn1cc(NC(=O)c2cc(NC(=O)CCl)cn2C)cc1C(=O)NCCC(=N)N | > 100 mg/L | – | 70 mg/L | 38% | > 100 mg/L | > 100 mg/L | 3.09 mg/L | 28.7 mg/L | > 100 mg/L | > 100 mg/L | – | > 100 mg/L | 8.7 mg/L | 13.3 mg/L | 29% | 70 mg/L | ≥ 100 µg/mL | > 200 mg/L | – | > 100 mg/L | IC50 (NAMALVA): 5.3 mg/L; IC50 (Hepatoma cell line): 3.63 mg/L
Cl.Cn1cc(NC(=O)c2cc(NC(=O)CF)cn2C)cc1C(=O)NCCC(=N)N | > 40 mg/L | > 200 mg/L | 150 mg/L | 0% | – | > 200 mg/L | 33.1 mg/L | 32.3 mg/L | > 200 mg/L | > 200 mg/L | > 100 µg/mL | > 100 mg/L | 40.3 mg/L | ≥ 100 mg/L | 0% | 100 mg/L | > 200 µg/mL | 100 mg/L | > 200 mg/L | – | IC50 (NAMALVA): 32.3 mg/L
Cl.Cn1cc(NC(=O)c2cc(NC(=O)CCCCl)cn2C)cc1C(=O)NCCC(=N)N | – | – | 300 mg/L | 0% | – | – | > 100 mg/L | > 100 mg/L | – | – | > 200 µg/mL | – | > 100 mg/L | 74.1 mg/L | 0% | 150 mg/L | > 200 µg/mL | > 400 mg/L | – | – | –
Cl.Cl.Cn1cc(NC(=O)c2cc(NC(=O)c3cc(NC=O)cn3C)cn2C)cc1C(=O)NCCC(=N)N | > 200 mg/L | – | 70 mg/L | – | – | > 200 mg/L | 23.7 mg/L | 28.4 mg/L | > 200 mg/L | > 200 mg/L | > 200 µg/mL | > 200 mg/L | 27.1 mg/L | 30.6 mg/L | – | 70 mg/L | > 200 µg/mL | > 100 mg/L | – | – | IC50 (NAMALVA): 22.5 mg/L; IC50 (Hepatoma cell line): 54.7 mg/L
Cl.Cn1cc(NC(=O)c2cc(NC(=O)C3CC3)cn2C)cc1C(=O)NCCC(=N)N | > 100 mg/L | > 40 mg/L | 20 mg/L | 8% | – | > 100 mg/L | 26.7 mg/L | 7.8 mg/L | > 100 mg/L | > 100 mg/L | > 200 µg/mL | > 100 mg/L | > 100 mg/L | > 100 mg/L | 3% | 40 mg/L | 100 µg/mL | > 100 mg/L | 20 mg/L | – | –
CC[N+](CC)(CC)CC.Cn1cc(NC(=O)c2cc(NC(=O)C(Cl)Cl)cn2C)cc1C(=O)NCCC(=N)N.O=S(=O)([O-])O | > 100 mg/L | 40 mg/L | 70 mg/L | 28% | > 100 mg/L | > 100 mg/L | 24.1 mg/L | 27.2 mg/L | > 100 mg/L | > 40 mg/L | > 200 µg/mL | > 200 mg/L | > 100 mg/L | > 100 mg/L | 13% | 70 mg/L | 200 µg/mL | > 200 mg/L | 40 mg/L | > 100 mg/L | –
Cl.Cl.Cn1cc(NC(=O)c2cc(NC(=O)CNC(=N)N)cn2C)cc1C(=O)NCCC(=N)N [CONGOCIDINE] | > 100 mg/L | – | > 10 mg/L | – | – | > 200 mg/L | – | > 100 mg/L | > 200 mg/L | > 200 mg/L | – | > 200 mg/L | – | – | – | > 10 mg/L | > 400 µg/mL | > 10 mg/L | – | – | IC50 (Hepatoma cell line): 44.7 mg/L
